Reference: ChEMBL document CHEMBL1155278, “3,4-Diaryl-isoxazoles and -imidazoles as potent dual inhibitors of p38alpha mitogen activated protein kinase and casein kinase 1delta” (J Med Chem, 2009)

Assays:
[1] = biological target: Insulin-like growth factor 1 receptor (Homo sapiens) (UniProt P08069); test: Inhibition of IGF1R assessed as residual activity at 0.1 uM by Cherenkov counting relative to control in presence of 5 uM ATP
Method in brief: (§1)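 Single-concentration screen at 0.1 µM across a panel of 76 protein kinases. Each kinase was run at an ATP concentration approximating its ATP Km. Results are % mean residual activity versus control assays without compound (n = 3 ± SD).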

[2] = biological target: Mitogen-activated protein kinase 11 (Homo sapiens) (UniProt Q15759); test: Inhibition of p38beta assessed as residual activity at 0.1 uM by Cherenkov counting relative to control
Method in brief: (§2)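 Single-concentration screen at 0.1 μM in a 76-kinase panel. ATP for each kinase was set near its Km for ATP. Residual activity is given as a percentage of control assays without compound, mean of n = 3 ± SD.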

[3] = biological target: MAP kinase-activated protein kinase 2 (Homo sapiens) (UniProt P49137); test: Inhibition of MAPKAPK2 assessed as residual activity at 0.1 uM by Cherenkov counting relative to control in presence of 20 uM ATP
Method in brief: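 Single-concentration selectivity screen at 0.1 μM against a panel of 76 protein kinases. Each kinase was run at an ATP level approximating its Km for ATP. Output is mean residual activity as % of the control assay without compound, n = 3 ± SD.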

[4] = biological target: T1, Serine/threonine-protein kinase BRSK2 (Homo sapiens) (UniProt Q8IWQ3); test: Inhibition of BRSK2 assessed as residual activity at 0.1 uM by Cherenkov counting relative to control in presence of 50 uM ATP; method in brief: as §1
T1 sequence (whole entry): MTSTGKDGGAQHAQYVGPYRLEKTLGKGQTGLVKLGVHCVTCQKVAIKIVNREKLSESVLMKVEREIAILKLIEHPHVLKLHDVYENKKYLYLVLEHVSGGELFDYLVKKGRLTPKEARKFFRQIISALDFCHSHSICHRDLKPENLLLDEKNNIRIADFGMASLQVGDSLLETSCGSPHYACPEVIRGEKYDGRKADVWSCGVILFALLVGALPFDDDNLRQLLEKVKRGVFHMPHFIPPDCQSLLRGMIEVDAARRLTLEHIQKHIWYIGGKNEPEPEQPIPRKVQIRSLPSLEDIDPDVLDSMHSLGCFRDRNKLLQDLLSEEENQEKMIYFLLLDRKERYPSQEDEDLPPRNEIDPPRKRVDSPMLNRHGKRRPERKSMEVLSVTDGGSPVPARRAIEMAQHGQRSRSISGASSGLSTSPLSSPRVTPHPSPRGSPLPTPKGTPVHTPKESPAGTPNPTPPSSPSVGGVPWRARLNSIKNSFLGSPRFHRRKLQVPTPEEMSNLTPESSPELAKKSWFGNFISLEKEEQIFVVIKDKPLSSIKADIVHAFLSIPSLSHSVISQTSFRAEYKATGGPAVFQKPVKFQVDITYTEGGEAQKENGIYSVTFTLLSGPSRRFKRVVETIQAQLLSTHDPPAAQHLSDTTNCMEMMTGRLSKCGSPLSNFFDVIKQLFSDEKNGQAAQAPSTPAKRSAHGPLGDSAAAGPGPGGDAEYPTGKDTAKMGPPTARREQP

[5] = biological target: Proto-oncogene tyrosine-protein kinase Src (Homo sapiens) (UniProt P12931); test: Inhibition of Src assessed as residual activity at 0.1 uM by Cherenkov counting relative to control in presence of 50 uM ATP; method in brief: as §2
[6] = biological target: 3-phosphoinositide-dependent protein kinase 1 (Homo sapiens) (UniProt O15530); test: Inhibition of PDK1 assessed as residual activity at 0.1 uM by Cherenkov counting relative to control in presence of 20 uM ATP
[7] = biological target: Serine/threonine-protein kinase N2 (Homo sapiens) (UniProt Q16513); test: Inhibition of PRK2 assessed as residual activity at 10 uM by Cherenkov counting relative to control in presence of 5 uM ATP
Method in brief: (§3)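 Single-concentration profiling at 10 μM in a 78-kinase panel. Kinase activity is expressed as a percentage of control assays run without compound.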

[8] = biological target: Protein kinase C alpha type (Homo sapiens) (UniProt P17252); test: Inhibition of PKCalpha assessed as residual activity at 10 uM by Cherenkov counting relative to control in presence of 20 uM ATP; method in brief: as §3
[9] = biological target: T2, Serine/threonine-protein kinase D1 (Homo sapiens) (UniProt Q15139); test: Inhibition of PKD1 assessed as residual activity at 10 uM by Cherenkov counting relative to control in presence of 50 uM ATP; method in brief: as §3
T2 sequence (whole entry): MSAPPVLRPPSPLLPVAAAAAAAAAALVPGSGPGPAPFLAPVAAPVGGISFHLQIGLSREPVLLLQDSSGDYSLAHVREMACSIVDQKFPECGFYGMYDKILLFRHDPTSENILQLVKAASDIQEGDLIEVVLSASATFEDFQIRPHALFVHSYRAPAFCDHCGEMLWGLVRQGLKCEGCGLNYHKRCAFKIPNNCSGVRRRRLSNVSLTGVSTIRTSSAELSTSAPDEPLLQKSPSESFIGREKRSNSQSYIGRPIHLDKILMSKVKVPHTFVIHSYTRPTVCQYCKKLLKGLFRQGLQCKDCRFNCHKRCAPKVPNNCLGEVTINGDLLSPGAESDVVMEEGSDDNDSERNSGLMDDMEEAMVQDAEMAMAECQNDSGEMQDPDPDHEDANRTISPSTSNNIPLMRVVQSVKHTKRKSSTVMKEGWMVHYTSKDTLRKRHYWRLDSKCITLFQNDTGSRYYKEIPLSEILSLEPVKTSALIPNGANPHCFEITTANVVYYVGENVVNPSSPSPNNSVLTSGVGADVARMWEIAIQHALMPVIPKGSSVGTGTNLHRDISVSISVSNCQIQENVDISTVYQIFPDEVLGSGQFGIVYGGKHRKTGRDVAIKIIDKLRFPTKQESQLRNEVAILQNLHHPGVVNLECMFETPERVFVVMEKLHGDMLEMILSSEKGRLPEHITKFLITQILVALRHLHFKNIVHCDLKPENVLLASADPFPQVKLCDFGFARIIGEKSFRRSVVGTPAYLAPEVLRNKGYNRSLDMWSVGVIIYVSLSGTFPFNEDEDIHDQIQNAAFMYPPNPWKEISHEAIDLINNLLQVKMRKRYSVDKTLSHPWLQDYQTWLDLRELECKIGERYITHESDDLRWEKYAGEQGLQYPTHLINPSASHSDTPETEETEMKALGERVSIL

[10] = biological target: MAP/microtubule affinity-regulating kinase 3 (Homo sapiens) (UniProt P27448); test: Inhibition of MARK3 assessed as residual activity at 10 uM by Cherenkov counting relative to control in presence of 5 uM ATP
[11] = Inhibition of CK2 assessed as residual activity at 10 uM by Cherenkov counting relative to control in presence of 5 uM ATP
Method in brief: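 Single-point profiling at 10 µM in a panel of 78 protein kinases. Kinase activity is expressed as a percentage relative to control assays without compound.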

3-phosphoinositide-dependent protein kinase 1 (Homo sapiens), sequence (O15530 whole entry, looked up): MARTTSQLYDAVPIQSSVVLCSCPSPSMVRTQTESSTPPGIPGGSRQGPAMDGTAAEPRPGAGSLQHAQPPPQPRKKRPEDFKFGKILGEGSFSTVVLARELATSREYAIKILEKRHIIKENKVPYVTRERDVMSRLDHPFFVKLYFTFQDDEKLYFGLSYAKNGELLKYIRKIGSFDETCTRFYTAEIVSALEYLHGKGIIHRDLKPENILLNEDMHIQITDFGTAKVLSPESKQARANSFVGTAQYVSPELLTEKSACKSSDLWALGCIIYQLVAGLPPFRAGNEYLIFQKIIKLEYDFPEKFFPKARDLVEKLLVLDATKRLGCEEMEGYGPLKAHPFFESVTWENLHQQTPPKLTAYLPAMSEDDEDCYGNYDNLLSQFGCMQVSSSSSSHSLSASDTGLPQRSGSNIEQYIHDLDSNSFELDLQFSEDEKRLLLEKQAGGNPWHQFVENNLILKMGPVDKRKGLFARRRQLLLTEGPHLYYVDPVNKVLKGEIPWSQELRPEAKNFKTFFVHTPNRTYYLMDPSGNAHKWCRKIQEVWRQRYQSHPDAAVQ
MAP/microtubule affinity-regulating kinase 3 (Homo sapiens), sequence (P27448 whole entry, looked up): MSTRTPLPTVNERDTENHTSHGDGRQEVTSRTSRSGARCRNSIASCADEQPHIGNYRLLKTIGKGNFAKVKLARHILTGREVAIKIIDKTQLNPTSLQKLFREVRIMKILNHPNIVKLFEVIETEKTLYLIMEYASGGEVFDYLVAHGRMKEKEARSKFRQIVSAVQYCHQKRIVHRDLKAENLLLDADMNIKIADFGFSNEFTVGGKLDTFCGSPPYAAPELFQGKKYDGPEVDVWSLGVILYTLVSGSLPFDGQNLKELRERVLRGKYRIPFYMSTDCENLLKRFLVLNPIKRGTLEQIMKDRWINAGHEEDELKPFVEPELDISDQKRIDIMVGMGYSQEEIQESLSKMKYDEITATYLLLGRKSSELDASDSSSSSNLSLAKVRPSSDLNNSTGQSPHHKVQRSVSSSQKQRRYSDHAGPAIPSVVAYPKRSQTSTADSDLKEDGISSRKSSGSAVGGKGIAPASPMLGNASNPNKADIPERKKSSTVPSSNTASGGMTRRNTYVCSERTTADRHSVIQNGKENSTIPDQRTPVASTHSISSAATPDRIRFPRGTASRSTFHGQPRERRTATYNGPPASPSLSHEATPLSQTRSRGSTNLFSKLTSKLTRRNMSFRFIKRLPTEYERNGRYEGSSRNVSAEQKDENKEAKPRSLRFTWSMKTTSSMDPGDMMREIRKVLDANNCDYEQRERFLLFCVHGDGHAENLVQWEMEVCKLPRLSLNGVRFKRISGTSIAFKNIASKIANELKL
Proto-oncogene tyrosine-protein kinase Src (Homo sapiens), sequence (P12931 2-536 limits assumed): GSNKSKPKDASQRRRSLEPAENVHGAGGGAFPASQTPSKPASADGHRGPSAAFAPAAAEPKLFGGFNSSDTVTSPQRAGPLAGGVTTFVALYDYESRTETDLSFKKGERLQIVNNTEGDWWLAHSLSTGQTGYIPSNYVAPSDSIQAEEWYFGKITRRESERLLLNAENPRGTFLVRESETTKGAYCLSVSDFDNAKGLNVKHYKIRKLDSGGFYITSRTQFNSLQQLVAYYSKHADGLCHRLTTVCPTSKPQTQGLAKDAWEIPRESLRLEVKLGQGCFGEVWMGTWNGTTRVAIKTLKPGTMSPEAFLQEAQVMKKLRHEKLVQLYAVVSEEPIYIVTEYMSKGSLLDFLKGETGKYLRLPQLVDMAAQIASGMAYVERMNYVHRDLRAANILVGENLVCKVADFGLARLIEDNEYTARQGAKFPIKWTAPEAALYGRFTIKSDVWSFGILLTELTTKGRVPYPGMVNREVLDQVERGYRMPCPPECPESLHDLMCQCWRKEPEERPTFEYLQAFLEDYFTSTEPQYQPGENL
Serine/threonine-protein kinase N2 (Homo sapiens), sequence (Q16513 whole entry, looked up): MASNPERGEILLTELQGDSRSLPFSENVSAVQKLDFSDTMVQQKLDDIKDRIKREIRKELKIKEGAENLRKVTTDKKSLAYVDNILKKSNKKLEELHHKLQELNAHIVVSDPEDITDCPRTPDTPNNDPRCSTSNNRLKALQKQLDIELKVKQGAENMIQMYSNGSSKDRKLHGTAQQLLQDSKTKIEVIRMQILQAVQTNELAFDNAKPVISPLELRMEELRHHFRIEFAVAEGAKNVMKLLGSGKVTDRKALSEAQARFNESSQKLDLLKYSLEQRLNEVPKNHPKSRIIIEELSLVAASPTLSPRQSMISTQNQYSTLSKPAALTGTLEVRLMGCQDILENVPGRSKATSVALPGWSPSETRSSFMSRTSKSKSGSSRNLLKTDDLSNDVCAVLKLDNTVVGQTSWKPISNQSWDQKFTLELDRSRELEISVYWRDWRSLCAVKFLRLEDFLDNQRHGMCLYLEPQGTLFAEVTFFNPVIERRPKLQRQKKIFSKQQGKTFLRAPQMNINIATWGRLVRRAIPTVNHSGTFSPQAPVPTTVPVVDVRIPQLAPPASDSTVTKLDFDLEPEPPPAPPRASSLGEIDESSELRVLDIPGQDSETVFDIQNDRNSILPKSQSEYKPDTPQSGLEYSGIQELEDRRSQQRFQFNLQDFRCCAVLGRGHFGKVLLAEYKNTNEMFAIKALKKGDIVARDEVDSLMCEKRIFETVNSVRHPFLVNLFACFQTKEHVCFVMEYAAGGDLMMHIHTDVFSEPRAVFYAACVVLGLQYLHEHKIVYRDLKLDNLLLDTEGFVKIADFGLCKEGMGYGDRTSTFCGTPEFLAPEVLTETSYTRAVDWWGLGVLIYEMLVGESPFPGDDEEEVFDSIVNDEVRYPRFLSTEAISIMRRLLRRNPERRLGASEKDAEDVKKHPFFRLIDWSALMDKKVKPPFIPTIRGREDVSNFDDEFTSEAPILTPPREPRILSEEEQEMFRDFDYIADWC
MAP kinase-activated protein kinase 2 (Homo sapiens), sequence (P49137 whole entry, looked up): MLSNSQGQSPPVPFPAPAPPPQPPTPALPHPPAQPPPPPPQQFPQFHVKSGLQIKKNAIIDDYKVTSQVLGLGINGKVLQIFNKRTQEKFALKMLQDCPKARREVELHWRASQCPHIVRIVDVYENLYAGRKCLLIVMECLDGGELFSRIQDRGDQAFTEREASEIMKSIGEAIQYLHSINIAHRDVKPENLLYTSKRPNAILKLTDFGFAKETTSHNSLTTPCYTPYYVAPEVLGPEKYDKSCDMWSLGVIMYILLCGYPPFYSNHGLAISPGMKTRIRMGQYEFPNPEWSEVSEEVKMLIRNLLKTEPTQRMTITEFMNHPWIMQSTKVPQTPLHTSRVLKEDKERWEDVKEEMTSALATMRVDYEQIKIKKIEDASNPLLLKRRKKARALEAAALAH
Mitogen-activated protein kinase 11 (Homo sapiens), sequence (Q15759 whole entry): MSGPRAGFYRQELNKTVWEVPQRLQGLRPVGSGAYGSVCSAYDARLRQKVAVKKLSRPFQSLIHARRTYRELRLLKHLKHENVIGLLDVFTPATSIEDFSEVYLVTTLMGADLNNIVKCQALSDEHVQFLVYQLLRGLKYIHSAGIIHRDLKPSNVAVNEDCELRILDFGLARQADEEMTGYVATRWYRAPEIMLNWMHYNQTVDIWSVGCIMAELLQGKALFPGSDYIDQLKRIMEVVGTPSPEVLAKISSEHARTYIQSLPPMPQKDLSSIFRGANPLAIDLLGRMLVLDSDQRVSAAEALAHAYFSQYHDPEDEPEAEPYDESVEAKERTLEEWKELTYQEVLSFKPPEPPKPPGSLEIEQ

Row | Structure (SMILES) | Activity [1] [%] | Activity [2] [%] | Activity [3] [%] | Activity [4] [%] | Activity [5] [%] | Activity [6] [%] | Activity [7] [%] | Activity [8] [%] | Activity [9] [%] | Activity [10] [%] | Activity [11] [%]
1 | COc1ccc(/C=C/C(=O)Nc2cc(-c3[nH]c(SC)nc3-c3ccc(F)cc3)ccn2)c(OC)c1 | 87 | 17 | 82 | 86 | 49 | 74 |  |  |  |  | 
2 | COc1ccc(/C=C/C(=O)Nc2cc(-c3[nH]c([S+](C)[O-])nc3-c3ccc(F)cc3)ccn2)c(OC)c1 (configuration not stated) | 107 | 46 | 78 | 97 | 63 | 94 |  |  |  |  | 
3 | CC(C)c1onc(-c2ccc(F)cc2)c1-c1ccncc1 |  |  |  |  |  |  | 88 | 95 | 60 | 95 | 96
4 | CC(C)c1noc(-c2ccc(F)cc2)c1-c1ccncc1 |  |  |  |  |  |  | 98 | 104 | 89 | 92 | 95
